A short description of data set [1]: Bioavailability was measured after oral dosing at 10 mg/kg in female BALB/c mice(100% PEG400). The data set is classed as ADME, organism-based. The following applies: mouse, in vivo, read-out: Bioavailabiility.
Data set [2] in a line: Bioavailability was measured after oral dosing at 10 mg/kg in male cynomolgus monkey (100% PEG400). In kind it is ADME, organism-based, Macaca fascicularis. As to conditions: in vivo, read-out: Bioavailabiility.
Data set [3] can be described thus: Half life was measured after intravenous dosing at 1 mg/kg in female BALB/c mice(70% PEG400). The data set is classed as ADME, organism-based. Also noted: dose 1 mg/kg, route intravenous. The following applies: mouse, in vivo.
A short description of data set [4]: Vss was measured after intravenous dosing at 1 mg/kg in female BALB/c mice(70% PEG400). In kind it is ADME, organism-based. Also on record: dose 1 mg/kg, route intravenous. As to conditions: mouse, in vivo, read-out: Vss.
Data set [5] is described as follows: Vss was measured after intravenous dosing at 1 mg/kg in male cynomolgus monkey (70% PEG400). In kind it is ADME, organism-based, Macaca fascicularis. Also on record: dose 1 mg/kg, route intravenous. The following applies: in vivo, read-out: Vss.
Data set [6] is described as follows: Maximum plasma conc. was measured after oral dosing at 10 mg/kg in female BALB/c mice(100% PEG400). As to conditions: mouse. Also noted: dose 10 mg/kg, route oral. In kind it is ADME, organism-based.
Data set [7] in a line: Half-life was measured after intravenous dosing at 1 mg/kg in male cynomolgus monkey (70% PEG400). In kind it is ADME, organism-based, Macaca fascicularis. Also on record: dose 1 mg/kg, route intravenous. As to conditions: in vivo.
The nature of data set [8]: Maximum conc. (Cmax) was measured after oral dosing at 10 mg/kg in male cynomolgus monkey (100% PEG400). In kind it is ADME, organism-based, Macaca fascicularis. Also on record: dose 10 mg/kg, route oral. As to conditions: in vivo.
Data set [9] is described as follows: Maximum time (Tmax) was measured after oral dosing at 10 mg/kg in female BALB/c mice(100% PEG400). The data set is classed as ADME, organism-based. Also noted: dose 10 mg/kg, route oral. As to conditions: mouse, in vivo.
A short description of data set [10]: Maximum time (Tmax) was measured after oral dosing at 10 mg/kg in male cynomolgus monkey (100% PEG400). The data set is classed as ADME, organism-based, Macaca fascicularis. Also on record: dose 10 mg/kg, route oral. The following applies: in vivo.
Data set [11] in a line: Plasma clearance (CL) was measured after intravenous dosing at 1 mg/kg in female BALB/c mice(70% PEG400). The data set is classed as ADME, organism-based. As to conditions: mouse. Also on record: dose 1 mg/kg, route intravenous.
A short description of data set [12]: Plasma clearance was measured after intravenous dosing at 1 mg/kg in male cynomolgus monkey (70% PEG400). In kind it is ADME, organism-based, Macaca fascicularis. Also noted: dose 1 mg/kg, route intravenous.
Data set [13] addresses Receptor tyrosine-protein kinase erbB-2 (Homo sapiens, UniProt P04626). The data set is described as follows: Selectivity against HER2 kinase.
The nature of data set [14]: Selectivity against Protein kinase C alpha, Protein kinase C beta, Protein kinase C gamma.
The target in data set [15] is cAMP-dependent protein kinase (PKA) (Homo sapiens, UniProt P22694+P17612+P22612). The data set is described as follows: Selectivity against Protein kinase A (PKA). The data set is classed as protein assay.
For data set [16], the system named is Mus musculus. The data set is described as follows: In vivo inhibition of LPS-stimulated TNF-alpha in mouse at 100 mg/kg peroral dose; NS = Not significant. In kind it is functional, organism-based. Also noted: dose 100 mg/kg. The gist of the method: (§1)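 Female Balb/c mice (~20 g) received compound or vehicle orally in cremophor about 30 min before an i.v. challenge of E. coli 0111:B4 LPS (1.0 μg/mouse) plus D-gal (50 mg/kg) in pyrogen-free saline. One hour after challenge, the mice were bled by cardiac puncture. Serum TNF-α was measured by ELISA in duplicate, and compound levels by HPLC.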

The nature of data set [17]: Plasma level of compound was measured after 90 min post dose in mouse. The data set is classed as ADME, organism-based. The following applies: read-out: Plasma level. In outline: as §1
The subject of data set [18] is Mus musculus. The data set is described as follows: In vivo inhibition of LPS-stimulated TNF-alpha in mouse at 100 mg/kg peroral dose. The data set is classed as functional. As to conditions: route oral. In outline: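 Female Balb/c mice (~20 g) dosed orally in cremophor ~30 min before iv LPS (E. coli 0111:B4, 1.0 μg/mouse) plus D-gal (50 mg/kg) in pyrogen-free saline. Blood taken by cardiac puncture 1 h after challenge; serum TNF-α by ELISA in duplicate; serum compound levels by HPLC.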

Data set [19] can be described thus: Plasma level of compound was measured after 90 min post dose in mouse. In kind it is ADME, organism-based. The following applies: read-out: Plasma level. The gist of the method:
as §1

The target of the next data set is MAP kinase p38 (Homo sapiens, UniProt O15264+Q15759+Q16539+P53778). The experiment in a line: Binding affinity against human Mitogen-activated protein kinase p38. The data set is classed as protein assay. The gist of the method:
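Inhibitor at two concentrations (typically 1 and 0.1 μM, verified by HPLC); 60 min room temperature; excitation 332 nm, emission 420 nm. Duplicates; all points fit to equilibrium binding equation for Kd.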

Structures are written as SMILES. The source made the active and inactive calls. The calls are words filed in the database; no cut-off is given here.

Receptor tyrosine-protein kinase erbB-2, sequence (P04626 whole entry): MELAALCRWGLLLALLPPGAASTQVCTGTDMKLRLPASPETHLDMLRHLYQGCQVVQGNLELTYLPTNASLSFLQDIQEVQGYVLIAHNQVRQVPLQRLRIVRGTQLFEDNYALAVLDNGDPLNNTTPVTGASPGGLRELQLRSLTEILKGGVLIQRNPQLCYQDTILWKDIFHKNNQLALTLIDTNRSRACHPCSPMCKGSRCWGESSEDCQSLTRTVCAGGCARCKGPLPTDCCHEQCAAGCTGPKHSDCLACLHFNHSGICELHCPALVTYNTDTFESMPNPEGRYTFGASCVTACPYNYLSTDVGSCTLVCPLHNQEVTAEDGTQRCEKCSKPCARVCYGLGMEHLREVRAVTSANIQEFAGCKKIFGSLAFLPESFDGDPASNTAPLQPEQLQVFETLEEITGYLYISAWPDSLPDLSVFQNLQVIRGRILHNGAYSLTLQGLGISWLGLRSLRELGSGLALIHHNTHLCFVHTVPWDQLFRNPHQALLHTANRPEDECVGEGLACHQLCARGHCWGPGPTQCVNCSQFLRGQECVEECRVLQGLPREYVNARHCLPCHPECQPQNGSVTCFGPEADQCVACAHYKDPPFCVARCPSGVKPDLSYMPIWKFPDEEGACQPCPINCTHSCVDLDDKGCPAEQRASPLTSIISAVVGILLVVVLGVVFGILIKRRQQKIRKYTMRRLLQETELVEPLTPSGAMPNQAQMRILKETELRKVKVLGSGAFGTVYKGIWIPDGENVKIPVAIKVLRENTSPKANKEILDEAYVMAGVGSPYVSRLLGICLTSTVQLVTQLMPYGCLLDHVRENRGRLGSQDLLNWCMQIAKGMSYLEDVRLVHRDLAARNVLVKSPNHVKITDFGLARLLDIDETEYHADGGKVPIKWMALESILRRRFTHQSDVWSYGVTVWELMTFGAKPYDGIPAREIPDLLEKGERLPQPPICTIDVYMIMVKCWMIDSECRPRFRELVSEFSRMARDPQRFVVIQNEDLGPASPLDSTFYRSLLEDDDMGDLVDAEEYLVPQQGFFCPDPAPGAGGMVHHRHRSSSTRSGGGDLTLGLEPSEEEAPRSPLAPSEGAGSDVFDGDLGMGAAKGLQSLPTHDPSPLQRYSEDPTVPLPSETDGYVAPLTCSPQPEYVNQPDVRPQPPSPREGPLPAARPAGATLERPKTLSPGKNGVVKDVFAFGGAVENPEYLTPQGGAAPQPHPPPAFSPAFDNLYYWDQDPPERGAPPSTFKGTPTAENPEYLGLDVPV

The half-life is how long it takes for the measured level to halve. As usually defined, the Cmax is the peak of the concentration-time curve. One may read the Tmax as the time at which the peak concentration occurs. Broadly, the clearance is the volume of plasma or blood freed of the substance per unit of time. By IC50 is commonly meant the midpoint of a concentration-inhibition curve. On to `Cc1ccc(-n2nc(C(C)(C)C)cc2NC(=O)Nc2ccc(OCCN3CCOCC3)c3ccccc23)cc1` [DORAMAPIMOD], for which the results for the bioavailability in [1] and in data set [2] were 23% and 80%, respectively. In addition, the figures for the half-life in [3] and in data set [7] were 2.6 h and 1.6 h, respectively. The Vd in data set [4] worked out at 0.07 L/kg; in data set [5], 1.9 L/kg. Moreover, the Cmax in data set [6] was determined as 27000 ng/mL; in [8] it was 1700 ng/mL. In addition, the time to peak (Tmax) in data set [9] worked out at 1 h; in data set [10], 3 h. For the same compound, the clearance in [11] turned out to be 0.33 mL/min/kg; in data set [12] it was 14.4 mL/min/kg. For the same compound, the IC50 in data set [13], in data set [14] and in data set [15] was more than 20 µM throughout.
Regarding `CC(C)(C)c1cc(NC(=O)Nc2ccccc2)n(-c2ccccc2)n1`, the NS result with Mus musculus [16] is “inactive”. Further, the concentration at 1.5 h in data set [17] was determined as 100 ng/mL.
In general, inhibition in vivo refers to the relative decrease from the control value, in per cent. In the data set on Mus musculus [18], `Cc1ccc(-n2nc(C(C)(C)C)cc2NC(=O)Nc2ccccc2)cc1` had an inhibition in vivo at 100 mg/kg of 67%. For the same compound, in [19], the concentration at 1.5 h worked out at 11000 ng/mL.
Usually Kd stands for the constant that tells how readily two partners part at equilibrium. Take `Cc1ccc(-n2nc(C(C)(C)C)cc2NC(=O)Nc2cccc3ccccc23)cc1`: at MAP kinase p38, the Kd was 0.001 µM.
In the data set on Mus musculus [18], `Cc1ccc(-n2nc(C(C)(C)C)cc2NC(=O)Nc2ccccc2F)cc1` showed an inhibition in vivo at 100 mg/kg of 90%. For the same compound, the concentration at 1.5 h in data set [17] is 51000 ng/mL.

The record behind these values is ChEMBL document CHEMBL1135498, “Pyrazole urea-based inhibitors of p38 MAP kinase: from lead compound to clinical candidate” (J Med Chem, 2002).
